Measured values taken from ChEMBL document CHEMBL1667831, “Synthesis and biological evaluation of 2-aminoimidazole/carbamate hybrid anti-biofilm and anti-microbial agents” (Bioorg Med Chem Lett, 2011).
pEC50, pIC50: −log10 of the molar value.

Legend:
Acinetobacter baumannii [1] = experiment: Antibacterial activity against Acinetobacter baumannii ATCC 19606; format: functional; settings: ATCC 19606 = CIP 70.34 = JCM 6841
How it was run: (§1)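 MIC, the minimum inhibitory concentration, measured against planktonic bacteria.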

[2] = Cytotoxicity against sheep RBC assessed hemolysis; format: cell-based, Ovis aries, Erythrocyte; settings: sheep red blood cells, read-out: HD50 (the source's name)
How it was run: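 Red blood cell hemolysis assay using defibrinated sheep blood. HD50 is the concentration at which 50% hemolysis is observed.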

Pseudomonas aeruginosa [3] = experiment: Antibiofilm activity against Pseudomonas aeruginosa PA14; format: functional, organism-based
How it was run: (§2)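 Crystal violet reporter assay of biofilm formation, run as a dose-response. IC50 is the concentration inhibiting 50% of biofilm formation. Highest concentration tested 200 µM.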

Acinetobacter baumannii [4] = experiment: Antibiofilm activity against Acinetobacter baumannii ATCC 19606; format: functional, organism-based; settings: ATCC 19606 = CIP 70.34 = JCM 6841; how it was run: as §2
Staphylococcus aureus [5] = experiment: Antibacterial activity against Staphylococcus aureus ATCC 29213; format: functional; how it was run: as §1
Pseudomonas aeruginosa [6] = experiment: Antibacterial activity against Pseudomonas aeruginosa PA14; format: functional
Staphylococcus aureus [7] = experiment: Antibiofilm activity against methicillin-resistant Staphylococcus aureus; format: functional, organism-based
How it was run: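 Biofilm inhibition dose-response study. Biofilm formation is quantified with a crystal violet reporter assay. IC50 is the concentration that inhibits 50% of biofilm formation.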

Staphylococcus aureus [8] = experiment: Antibacterial activity against methicillin-resistant Staphylococcus aureus; format: functional; how it was run: as §1
Acinetobacter baumannii [9] = experiment: Antibacterial activity against multi-drug resistant Acinetobacter baumannii ATCC BAA-1605; format: functional; how it was run: as §1
Staphylococcus aureus [10] = experiment: Antibiofilm activity against methicillin-resistant Staphylococcus aureus assessed as biofilm dispersal; format: functional, organism-based
How it was run: (§3)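 Dispersal of pre-formed biofilms, tested in dose-response. The value reported is EC50.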

Acinetobacter baumannii [11] = experiment: Antibiofilm activity against Acinetobacter baumannii ATCC 19606 assessed as biofilm dispersal; format: functional, organism-based; settings: ATCC 19606 = CIP 70.34 = JCM 6841
How it was run: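 Dispersal of pre-formed A. baumannii biofilms, run as a dose-response. EC50 values are reported for dispersal.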

Staphylococcus aureus [12] = experiment: Antibiofilm activity against Staphylococcus aureus ATCC 29213 assessed as biofilm dispersal; format: functional, organism-based; how it was run: as §3

Row | SMILES | MIC (Acinetobacter baumannii [1]) [µg/mL] | HC50 [2] [µM] | pIC50 (Pseudomonas aeruginosa [3]) | pIC50 (Acinetobacter baumannii [4]) | MIC (Staphylococcus aureus [5]) [µg/mL] | MIC (Pseudomonas aeruginosa [6]) [µg/mL] | pIC50 (Staphylococcus aureus [7]) | MIC (Staphylococcus aureus [8]) [µg/mL] | MIC (Acinetobacter baumannii [9]) [µg/mL] | pEC50 (Staphylococcus aureus [10]) | pEC50 (Acinetobacter baumannii [11]) | pEC50 (Staphylococcus aureus [12])
1 | CC(C)[C@@H]1CC[C@@H](C)C[C@H]1OC(=O)NCCn1cc(CCCCCc2c[nH]c(N)n2)nn1.Cl | 64 | 474 | 4.23 | 4.02 | 16 | > 128 | 4.52 | 64 | 128 | – | – | –
2 | CC(C)[C@@H]1CC[C@@H](C)C[C@H]1OC(=O)N(CCCCCCc1cn(CCCCCCCc2c[nH]c(N)n2)nn1)CCc1ccccn1.Cl | > 128 | 42.7 | < 3.70 | 4.78 | 4 | > 128 | – | 4 | > 128 | 4.42 | 4.69 | 4.49
3 | CC(C)[C@@H]1CC[C@@H](C)C[C@H]1OC(=O)NCCCCCCc1c[nH]c(N)n1.Cl | 16 | 229 | 4.74 | – | 8 | 64 | – | 8 | 16 | – | – | –
4 | CC(C)[C@@H]1CC[C@@H](C)C[C@H]1OC(=O)NCCCn1cc(CCCCCc2c[nH]c(N)n2)nn1.Cl | 64 | 318 | 4.39 | – | 16 | 64 | 4.69 | 16 | 64 | – | – | –
5 | CC(C)[C@@H]1CC[C@@H](C)C[C@H]1OC(=O)NCCCCCc1c[nH]c(N)n1.Cl | 32 | 464 | 4.74 | 4.72 | 32 | 32 | – | 32 | 32 | – | – | –
6 | CC(=O)NCCCCCCc1cn(CCCCCc2c[nH]c(N)n2)nn1.Cl | > 128 | > 800 | < 3.70 | < 3.70 | > 128 | > 128 | < 3.70 | > 128 | > 128 | – | – | –
7 | CC(C)[C@@H]1CC[C@@H](C)C[C@H]1OC(=O)NCCCCCCCc1c[nH]c(N)n1.Cl | 8 | 474 | – | 4.78 | 8 | 64 | – | 8 | 8 | 4.27 | 4.17 | 4.41
8 | CC(C)[C@@H]1CC[C@@H](C)C[C@H]1OC(=O)N(CCCCCCc1cn(CCCCCCc2c[nH]c(N)n2)nn1)CCc1ccccn1.Cl | 32 | 46 | < 3.70 | 4.74 | 4 | > 128 | – | 4 | > 128 | – | – | –
9 | CC(C)[C@@H]1CC[C@@H](C)C[C@H]1OC(=O)N(CCCCCCc1cn(CCCCCc2c[nH]c(N)n2)nn1)CCc1ccccn1.Cl | 16 | 93.8 | < 3.70 | 4.72 | 4 | > 128 | – | 8 | 16 | < 3.70 | 4.43 | < 3.70
